B1: tRNA (parent)
chain: GUUCCGUUGGCGUAAUGGUAACGCGUCUCCCUCCUAAGGAGAAGACUGCGGGUUCGAGUCCCGUACGGAACG

Fewer inactive variants are shown than the library holds.

The variants in this series derive from B1. Put plainly: yeast fitness relative to wild type (ratio to wild type); higher = fitter; tRNA-Arg(CCU), competitive growth, 37 C, YPD. The method in brief:
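A pool of Saccharomyces cerevisiae strains, each with a tRNA-Arg(CCU) gene variant at the native genomic locus, was competed in YPD at 37°C for 24 hours across six parallel replicates. The variants had been chemically synthesised at a 3% per-site mutation rate over 69 sites, and gene amplicons before and after competition were read by 100-nucleotide paired-end sequencing. Darwinian fitness relative to wild type rested on changes in genotype frequencies. Genotypes required ≥ 100 starting reads, and estimates < 0.5 were set to 0.5.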
Turning to GUUCCGUUGGCGUAAUGGGAAUGCGUCUCCCUCCUAAGGAGAAGACUGCGGGUUCGAGUCCCGUACGGAGCG [U19G C22U A70G], the yeast fitness was determined as 0.624.

Consider GUUCCGUUGGCGUAAUGGUAAUGCGUCUCCCUCCUAAGGAGAAGACUCCGGGUUCGAGUCCCGUACCGAACG [C22U G48C G67C], for which the yeast fitness was not above 0.5.

As for GUUCCGUUGGCGUCAUGGUAACGCGUCUCACUCCUGAGGAGAAGACUGCGGGUUCGAGUCCUAUACGGAACG [A14C C30A A36G C62U G63A], the yeast fitness is not above 0.5.

For GUUUCGUUGGCGUAAUGGUAACGCGUCUCGCUCCUUAGGAGAAGACUGCGGGUUCGAGUCCCGUACGGACCG [C4U C30G A36U A70C], the yeast fitness is not above 0.5.

As to GUUCGGUUGGCGUAAUGGUAUCGCGUCUCCCUCCUAAGGAGAAGACUGCGGGUUUGAGUCCCGUACGGAACG [C5G A21U C55U], the yeast fitness came to 0.6.

On to GUUACGUUGGCCUAAUGGCAACGGGUCUCCCUCCUAAGGAGAUGACUGCGGGUCCGAGUCACGUACGGAACG [C4A G12C U19C C24G A43U U54C C61A], for which the yeast fitness was not above 0.5.

In the case of GAUCCGUUGGCGUAAUGGUAACGCGUCUCCCUACUAAGGAGAAGACUGCGGGUUGGAGUCCCGUACGGCACG [U2A C33A C55G A69C], the yeast fitness was not above 0.5.

GUUCCGUUGGCGUUAUGGUAACGCGGCUCCCUCCUAAGCAGAAGACUGCGGGUUCGAGUCCCGUACGGAUCG [A14U U26G G39C A70U]: the yeast fitness is not above 0.5.

Regarding GUUCCGUUGGCGUGAUGGUAACGCGUCUCCCUCGUAAGGAGACGACUGCGGGUUCGAGUCCCGUGCGGAACG [A14G C34G A43C A65G], the yeast fitness amounted to 0.558.

Consider GUUCCGUUGGCGUAAUGGGAACGCGUCUCCCUCUUAAGGAGAAGACUGCGGGUUCGAGUCCCGUACGCAACG [U19G C34U G68C], for which the yeast fitness worked out at 0.591.

Regarding GUUCCGUUGGCGUAAGGGUAACGCGUCUCCCUCCAAAGGAGAAGCCUGCGGAUUCGAGUCCCGUACGGAACG [U16G U35A A45C G52A], the yeast fitness is not above 0.5.

In the case of GUUCAGUUGGCGUAAUGGUAACGCGUCUCCCUCGUAAGGAGAAGACUGCGGGUUCGAAUCCCGUACAGAACG [C5A C34G G58A G67A], the yeast fitness is not above 0.5.

With GUUCCGUUUGCGUAAUGGUAACGGGUCUCCCUCCUAAGGAGAAGACUGCGGGUUUGAGUCCCGUAUGGAACG [G9U C24G C55U C66U], the yeast fitness was not above 0.5.

For the variant GUUCCGUUGGCGUAAUGGUAACGCGUCUCCCUCCUAAGGAGAAGAUUGCGCGUUCGAGUCCCGUACGGACCG [C46U G51C A70C], the yeast fitness worked out at 0.504.

In the case of GUUCCGUUGGUGUAAUGGUAACGCGUCUCCCUCCUAAGGAGAAGCCUGCGGGUUCGAGUCCGGUCCGGAACG [C11U A45C C62G A65C], the yeast fitness was not above 0.5.

As to GUACUGUUGGCGUAAUGGUAACGCGUCUCCCUCCUAAGGAGAAGACUGCGGGUUCGAGUCCCGUACGGAACG [U3A C5U], the yeast fitness is 0.85.

For the variant GUUCAGUUGACGUAAUGGUAACGCGUCUCCCUCCUAAGAAGAAGACUGCGGGGUCGAGUCCCGUACGGAACG [C5A G10A G39A U53G], the yeast fitness was not above 0.5.

Turning to GUUCGGUAGGCGUGAUGGUAACGCGUCUCCCUCCUAAGGAGAAGACUGCGGGUUCGAGUCCCGUACGGAACG [C5G U8A A14G], the yeast fitness was not above 0.5.

Consider GUUACGUUGGCGUAAUGGUAACCCGUCUCCCUCCUAAGGAGAAGACUGCGGGUUCGAGUCCCGUGCGGAACG [C4A G23C A65G], for which the yeast fitness is 0.569.

In the case of GUUCCGUUGGCGUAAUGGUGACCCGUCUCCCUCCUAAGGAGAAGACUGCGGGUUCGAGUCCCCUACGGAACG [A20G G23C G63C], the yeast fitness came out at 0.613.

GUUCCGUUGGCGUAAUGGUAACGCGUCUCCCUCCUAAGGAGAACACUGCGGGUUCGAGUCGCGUACGGAACG [G44C C61G]: the yeast fitness was 0.586.

Turning to GUUCCGUUGGCGUAUUGGUAAGGCGUCUCCUUCCUAAGGAGAAGACUGCGGGUUCGAGUCCCGAACGCAUCG [A15U C22G C31U U64A G68C A70U], the yeast fitness is not above 0.5.

Take GUUCCGUUGCCGUAAUGGCAACGCGUCUCCCUCCUAAGGAGAAGACUGCGGGUUCGAGUCCCGUGCGGACCG [G10C U19C A65G A70C]: the yeast fitness is not above 0.5.

Consider GUUUCGUUGGCGUAAUGGUAACGCGUCUCCCUCCUAAGGAGAAGACUGCGGGUUCGAGUCCCGUGUGGAACG [C4U A65G C66U], for which the yeast fitness was found to be 0.787.

Turning to GUUCCGUUGCCGUAAUGGUAACGCGUCUCCCUCCUAAGGAGAAGACUGCGGGUUCGAGUCCCGUACGGUACG [G10C A69U], the yeast fitness is 0.661.

For the variant GUUCGGUUGGCGGAAUGGUAACGCGUCUUCCUCCUAAGGGGAAGACUGCGGGUUCGAGUCCCGUACGGAACG [C5G U13G C29U A40G], the yeast fitness was not above 0.5.

With GUUCCGUUGGCGUAAUGGUGAUGCGUCUCCCUCCUAAGGAGAAGACUGUGGGUUCGAGUCCCGUACGGAACG [A20G C22U C49U], the yeast fitness was determined as 0.682.

With GUUCCGUUGGCGUAAUGGUAACGAGUCUCCCUCCUUAGGAGAAGACUGCGGGUUCGAGUCUCGUACUGAACG [C24A A36U C61U G67U], the yeast fitness worked out at 0.608.

With GUUCCGUUGCCGUAAUGGUAACGCGUCUCCCUCCUAAGGAGAACACUGCGCGUUCGAGUCCCGUACGGAACG [G10C G44C G51C], the yeast fitness was not above 0.5.

Regarding GUUCCGUUGGCGUAAUGCUAACGCGUCUCCCUCCUAAGGAGAAGACUGCGGGUUCGAGUCCCGUACGGCACG [G18C A69C], the yeast fitness is 0.642.

With GUUCCGUUGGCGUAAUGGUAACGCGUCUCCCUCCUAAGGAGAAGACUGCGGGUUCCAGUCCCGUACGGACCG [G56C A70C], the yeast fitness amounted to 0.813.

In the case of GUUCCGUUGGCGUAAUGGUAACGCGUCUCCCUCUUAAGGAGAAGACUGUGGGUUUGAGUCCCGUACGGAACG [C34U C49U C55U], the yeast fitness is not above 0.5.

As for GUUGCGUUGGCGUAAUAGUAACGCGCCUCCCUCCUAAGGGGAAGACUGCGGGUUCGAGUCCCGUACGGACCG [C4G G17A U26C A40G A70C], the yeast fitness was 0.793.

For the variant GUUCCGUUGGCGUAAUGGUAACGCGUCUCCCUCCUAACGAGAAGACUGCGGGUUCGCGUCCCGUACGGAACG [G38C A57C], the yeast fitness is 0.535.

On to GUUCCGUUGGCGUAAUGGUAACGCGUCUCCUUCCUAUGGAGAAGACUGCGGGUUCGAGUGCCGUACGGAACG [C31U A37U C60G], for which the yeast fitness is not above 0.5.

GUUCCGUUGGCGUAAUGGUAACGCGUAUCCCUCCUGAGGAGAAGACUGCGGGUUCGAGUCCCGUACGGAUCG [C27A A36G A70U]: the yeast fitness was 0.561.

Consider GUUCCGUUGGCGUAAUGGUAACGCGUCUCCCUCCUACGGAGAAGACUGCGGGUUCGAGUCCCGUAGGGAACG [A37C C66G], for which the yeast fitness came out at 0.586.

The values above are taken from the RNAGym collection of RNA variant scans (doi:10.1126/science.aae0568).
